Assays:
[1] = tested on: L1210; assay: Antitumor activity against mouse L1210 cells allografted in ip dosed C3H/DBA2 F1 mouse assessed as optimum dose required to increase in maximum life span administered as qd for 5 days; type: functional
Method in brief: (§1)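 Mice: C3H/DBA2 F1 hybrids, 18.5-22.5 g, inoculated ip with 10⁵ L1210 cells on day 1. Treatment ip daily for 5 days from 24 h later, dose in 0.2 ml water (suspended or dissolved). T/C = ratio of mean life spans, treated vs control; optimum dose gives maximum T/C.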

[2] = tested on: L1210; assay: Antitumor activity against mouse L1210 cells allografted in C3H/DBA2 F1 mouse assessed as increase in life span at optimum dose, ip qd administered for 5 days relative to control; type: functional; method in brief: as §1
[3] = Dissociation constant, pKa of the compound; type: physicochemical

CC(=O)Nc1ccc2nc3ccccc3c(Nc3ccc(NS(C)(=O)=O)cc3)c2c1
Activity [1]: 13 mg/kg/day
T/C [2]: 214%

C[n+]1c2ccccc2c(Nc2ccccc2)c2ccccc21
Activity [1]: >500 mg/kg/day

COc1cc(NS(C)(=O)=O)ccc1Nc1c2ccccc2[n+](C)c2ccccc12
Activity [1]: 12 mg/kg/day
T/C [2]: 172%

C[n+]1c2ccccc2c(Nc2cccc(N)c2)c2ccccc21
Activity [1]: 120 mg/kg/day
T/C [2]: 137%

CC(=O)Nc1ccc2c(c1)c(Nc1ccc(NS(C)(=O)=O)cc1)c1ccccc1[n+]2C
Activity [1]: 6 mg/kg/day
T/C [2]: 181%

CC(=O)Nc1ccc2c(Nc3ccc(NS(C)(=O)=O)cc3)c3ccccc3[n+](C)c2c1
Activity [1]: 15 mg/kg/day
T/C [2]: 134%

CC(=O)Nc1ccc2c(Nc3ccccc3)c3ccccc3[n+](C)c2c1
Activity [1]: 50 mg/kg/day
T/C [2]: 126%

C[n+]1c2ccccc2c(Nc2ccc(NS(C)(=O)=O)cc2)c2cc(N)ccc21
Activity [1]: 1.25 mg/kg/day
T/C [2]: 180%

CC(=O)Nc1cccc(Nc2c3ccccc3[n+](C)c3ccccc23)c1
Activity [1]: 67 mg/kg/day
T/C [2]: 132%

C[n+]1c2ccccc2c(Nc2ccccc2)c2ccc(N)cc21
Activity [1]: 20 mg/kg/day
T/C [2]: 148%

C[n+]1c2ccccc2c(Nc2ccc(N)cc2)c2ccccc21
Activity [1]: 75 mg/kg/day
T/C [2]: 163%

CS(=O)(=O)Nc1ccc(Nc2c3ccccc3nc3cc([N+](=O)[O-])ccc23)cc1
Activity [1]: 250 mg/kg/day
T/C [2]: 127%

Nc1ccc(Nc2c3ccccc3nc3ccccc23)cc1
Activity [1]: 33 mg/kg/day
T/C [2]: 172%

NC(=O)c1ccc(Nc2c3ccccc3nc3ccccc23)cc1
Activity [1]: >500 mg/kg/day

NS(=O)(=O)c1ccc(Nc2c3ccccc3nc3ccccc23)cc1
Activity [1]: >500 mg/kg/day

CC(=O)Nc1cccc(Nc2c3ccccc3nc3ccccc23)c1
Activity [1]: 30 mg/kg/day
T/C [2]: 133%

CC(=O)Nc1ccc2c(c1)c(Nc1ccccc1)c1ccccc1[n+]2C
Activity [1]: 22 mg/kg/day
T/C [2]: 158%

C[n+]1c2ccccc2c(Nc2ccc(C(N)=O)cc2)c2ccccc21
Activity [1]: >500 mg/kg/day

C[n+]1c2ccccc2c(Nc2ccc(NS(C)(=O)=O)cc2)c2ccc(N)cc21
Activity [1]: 5 mg/kg/day
T/C [2]: 167%

CCS(=O)(=O)Nc1ccc(Nc2c3ccccc3[n+](C)c3ccccc23)cc1
Activity [1]: 110 mg/kg/day
T/C [2]: 166%

CCCS(=O)(=O)Nc1ccc(Nc2c3ccccc3[n+](C)c3ccccc23)cc1
Activity [1]: >500 mg/kg/day

CCCCS(=O)(=O)Nc1ccc(Nc2c3ccccc3[n+](C)c3ccccc23)cc1
Activity [1]: >500 mg/kg/day

C[n+]1c2ccccc2c(Nc2ccc(S(N)(=O)=O)cc2)c2ccccc21
Activity [1]: >500 mg/kg/day

C[n+]1c2ccccc2c(Nc2ccc(NS(C)(=O)=O)cc2)c2ccc([N+](=O)[O-])cc21
Activity [1]: >500 mg/kg/day

COc1cc(NS(C)(=O)=O)ccc1Nc1c2ccccc2[n+](C)c2ccc(Cl)cc12
Activity [1]: 12 mg/kg/day
T/C [2]: 179%

CCS(=O)(=O)Nc1ccc(Nc2c3ccccc3[n+](C)c3ccc(Cl)cc23)c(OC)c1
Activity [1]: 60 mg/kg/day
T/C [2]: 166%

C[n+]1c2ccccc2c(Nc2ccc(NS(C)(=O)=O)cc2)c2cc(Br)ccc21
Activity [1]: 47 mg/kg/day
T/C [2]: 168%

CS(=O)(=O)Nc1ccc(Nc2c3ccccc3nc3ccc(Br)cc23)cc1
Activity [1]: 35 mg/kg/day
T/C [2]: 165%

COc1cc(NS(C)(=O)=O)ccc1Nc1c2ccccc2[n+](C)c2ccc(Br)cc12
Activity [1]: 12 mg/kg/day
T/C [2]: 158%

COc1cc(NS(C)(=O)=O)ccc1Nc1c2ccccc2nc2ccc(Br)cc12
Activity [1]: 6 mg/kg/day
T/C [2]: 219%

C[n+]1c2ccccc2c(Nc2ccccc2)c2ccc([N+](=O)[O-])cc21
Activity [1]: >500 mg/kg/day

Cn1ccc(=N)cc1
pKa [3]: 12.5

Cn1ccc(=N)c2ccccc21
pKa [3]: 12.4

CCS(=O)(=O)Nc1ccc(Nc2c3ccccc3nc3ccccc23)cc1
Activity [1]: 150 mg/kg/day
T/C [2]: 183%

COc1cc(NS(C)(=O)=O)ccc1Nc1c2ccccc2nc2ccc(Cl)cc12
Activity [1]: 10 mg/kg/day
T/C [2]: 172%

C[n+]1c2ccccc2c(Nc2ccccc2)c2cc(N)ccc21
Activity [1]: 14 mg/kg/day
T/C [2]: 162%

C[n+]1c2ccccc2c(Nc2ccc(NS(C)(=O)=O)cc2)c2ccccc21
Activity [1]: 95 mg/kg/day
T/C [2]: 184%

Nc1cccc(Nc2c3ccccc3nc3ccccc23)c1
Activity [1]: 40 mg/kg/day
T/C [2]: 146%

c1ccc(Nc2c3ccccc3nc3ccccc23)cc1
Activity [1]: >500 mg/kg/day

CCCCS(=O)(=O)Nc1ccc(Nc2c3ccccc3nc3ccccc23)cc1
Activity [1]: >500 mg/kg/day

CS(=O)(=O)Nc1ccc(Nc2c3ccccc3nc3ccc(N)cc23)cc1
Activity [1]: 2.5 mg/kg/day
T/C [2]: 181%

CCCS(=O)(=O)Nc1ccc(Nc2c3ccccc3nc3ccccc23)cc1
Activity [1]: 225 mg/kg/day
T/C [2]: 134%

CC(=O)Nc1ccc2c(Nc3ccc(NS(C)(=O)=O)cc3)c3ccccc3nc2c1
Activity [1]: 375 mg/kg/day
T/C [2]: 147%

CS(=O)(=O)Nc1ccc(Nc2c3ccccc3nc3cc(N)ccc23)cc1
Activity [1]: 25 mg/kg/day
T/C [2]: 178%

CS(=O)(=O)Nc1ccc(Nc2c3ccccc3nc3ccccc23)cc1
Activity [1]: 45 mg/kg/day
T/C [2]: 207%

COc1cc(NS(C)(=O)=O)ccc1Nc1c2ccccc2nc2ccccc12 [AMSACRINE]
Activity [1]: 12 mg/kg/day
T/C [2]: 196%

Source: ChEMBL document CHEMBL3272175, “Potential antitumor agents. 17. 9-Anilino-10-methylacridinium salts” (J Med Chem, 1976)
